Compound activity: PubChem BioAssay, Broad Institute
Ecoli rRNA inh: inhibitors of bacterial rRNA selective over humanized ribosomes. GFP signal change (wild-type ribosome), % (concentration not given with the values). actives 1.6% (n = 350,000). E. coli WT GFP vs humanized-ribosome RFP mutants, fluorescence, 24 h; hits give low values; DMSO median 0, no signal -100. AID 720706;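 active means significant combined selectivity score with lowered wild-type GFP, culture density cut under 30%, mutant RFP and density less affected; inactive means any of these conditions unmet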
Cneo AK release: causes C. neoformans cell lysis; lysis activity, % at 15 µM; adenylate kinase release luminescence, 4 h; normalised: neutral wells 0, clomiphene wells 100; actives 0.2% (n = 360,000);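 active means mean lysis activity across replicates of at least 80%, whatever share of replicates individually reach that level; inactive means mean lysis activity below 80%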
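Assay system: log-phase C. neoformans yeast / Quantity: yeast cell density of 5 × 10^6 cells/mL / Medium: fresh YPD growth medium / Compound: single dose / Timing: static 4 h at 37 °C with compound, 1 h detection / Measured by: adenylate kinase release luminescence / Read-out: lysis from increased AK signal / Benchmarks: Clomiphene as positive lysis control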
miR-122 sensor: miR-122 inhibition in Huh7 cells | Huh7 miR-122 Renilla luciferase sensor, 48 h; neutral wells = 0, positive control = 100 | activation (reporter increase), % at 12.5 µM | actives 0.3% (n = 340,000);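 active means mean replicate activation score at least 90 and every replicate individually at or above 90; inconclusive means only one of the two criteria met; inactive means neither criterion met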;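 further: higher luciferase means less miR-122 activity so hits act as miR-122 inhibitors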
INS-1E GSIS act: GLuc luminescence reporter in INS-1E cells, primary screen for activators of glucose-dependent secretion of insulin; INS-1E GLuc reporter insulin secretion, 2-3 h; activation, % at 16.6 µM; actives 0.61% (n = 370,000); AID 743287;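 active means lowest replicate activation of at least 40%, so every replicate reaches that level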
HIV Env fusion: blocks HIV Env-driven cell-cell fusion; inhibition, % at 12.3 µM; AID 651610; actives 1.1% (n = 360,000); HeLa-JRFL Env/CEM21 cell fusion, luciferase;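 active means mean replicate inhibition score of at least 50 and every replicate individually at or above 50; inconclusive means only one of the two criteria met; inactive means mean below 50 and not all replicates reaching 50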
F508del corr: CFTR F508del correction in bronchial cells; CFBE cells, YFP halide quenching; stimulated with forskolin plus potentiator P3; % fluorescence drop versus neutral controls; activity (quench increase), % at 7.58 µM; actives 0.36% (n = 350,000); AID 720511;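 active means mean added fluorescence quench of at least 8% versus neutral control, with both replicates also reaching 8%; inconclusive means only one of the mean or replicate conditions met; inactive means mean below 8% and not both replicates reaching 8%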;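 further: cells transiently co-express mutant CFTR-F508del with the halide-sensitive YFP; corrector assay measuring rescue of mutant channel to the surface after 24 h compound exposure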
miR-27b qPCR: alters miR-27b levels in Huh7 cells, selectivity for miR-122 inhibitors. shares compounds with miR-122 sensor. Huh7 miR-27b levels, qRT-PCR, 48 h. relative miR-27b level (unnormalised ratio), ratio at 35 µM. 35 tested, under 10 active;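 active means compounds lowering miR-27b whose fitted half-maximal dose is at most twice their top tested dose; inconclusive means flat curve with moderate drop, or poor fit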
AID977621: wild-type E. coli growth inhibition versus H69 humanized strain – H69 mutant RFP, wild-type GFP, cherry-pick, dose response. fluorescence, 24 h. shares compounds with Ecoli rRNA inh. 1,900 tested, under 10 active. activity change, negative = inhibition at 50 µM;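 active means Wild-type ribosome reporter drop at least double the humanized mutant ribosome reporter drop, growth loss under a set limit; inconclusive means no clear call, values can overlap the other calls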;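 further: wild-type GFP and H69 mutant RFP strains grown together 50/50 in each well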
AID977628: growth of wild-type and h24-humanized E. coli strains – h24 mutant RFP vs wild-type GFP, cherry-pick, dose response; shares compounds with Ecoli rRNA inh; E. coli WT GFP strain growth, fluorescence, 24 h; 1,900 tested, under 10 active; AID 977628; activity change, negative = inhibition at 50 µM;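 active means compound lowering the normal-ribosome reporter at least twice as much as the humanized-ribosome reporter, growth loss under a set limit; inconclusive means no clear call, values can overlap the other calls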;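 further: wild-type GFP and h24 humanized RFP strains co-cultured 1 to 1 per well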
Large screens that a line does not name were inactive (follow-up assays come after a bar, where shown). Sampled rows, rich in hits. Any-hit rate of the full collection: about 3.1%.

CC(C)CC#Cc1ccc2c(c1)O[C@H](CN(C)S(=O)(=O)c1cccc(F)c1)[C@@H](C)CN([C@H](C)CO)S2(=O)=O	none
Cc1ccc(NC(=O)c2oc3ccccc3c2C)nc1	none (no result: HIV Env fusion)
O=c1oc2ccccc2c(NCc2ccccc2)c1[N+](=O)[O-]	none (no result: HIV Env fusion)
Cc1ccc(C(=O)C2Oc3ccccc3C3CC(c4ccc(C)cc4)=NN23)cc1 (centres undefined)	Ecoli rRNA inh -17, miR-122 sensor 152 (no result: F508del corr) | miR-27b qPCR inactive | AID977621 inactive | AID977628 inactive
CC(C)C(=O)Nc1ccc2c(c1)C(=O)N(C)[C@H]1CC[C@@H](CC(=O)NCCc3ccccc3)O[C@H]1CO2	none (no result: Cneo AK release)
O=C(c1cccs1)c1c[nH]cc1-c1ccccc1	Ecoli rRNA inh -30 | AID977621 inactive | AID977628 inactive
Cc1ccc(S(=O)(=O)NN2C(=O)/C(=C\c3ccc(Cl)cc3)SC2=S)cc1	none (no result: miR-122 sensor)
COC(=O)C[C@H]1CC[C@@H]2[C@@H](COc3ccc(NC(=O)c4cc(C)on4)cc3C(=O)N2C)O1	none (no result: HIV Env fusion)
Cc1ccc(C)c(S(=O)(=O)Nc2ccc(-n3cnnn3)cc2)c1	miR-122 sensor 183 (no result: Ecoli rRNA inh, INS-1E GSIS act, HIV Env fusion, F508del corr) | miR-27b qPCR inactive
COc1ccc(OC2C(=O)N(Cc3ccc4c(c3)OCO4)C2c2sccc2C)cc1 (centres undefined)	Ecoli rRNA inh -22 (no result: HIV Env fusion) | AID977621 inactive
Cc1cc(S(=O)(=O)NC2CCCCC2)c(C)s1	miR-122 sensor 260 (no result: Cneo AK release, INS-1E GSIS act, F508del corr) | miR-27b qPCR inactive
CO[C@@H]1CN(C)C(=O)c2cc(NS(=O)(=O)c3cn(C)cn3)ccc2OC[C@H](C)N(CCC(F)(F)F)C[C@@H]1C	none (no result: miR-122 sensor)
COc1cccc2c(=O)ccoc12	none (no result: Ecoli rRNA inh, Cneo AK release, INS-1E GSIS act, HIV Env fusion, F508del corr)
Cn1cnc([N+](=O)[O-])c1NC(C)(C)C	none (no result: Ecoli rRNA inh, INS-1E GSIS act, HIV Env fusion, F508del corr)
CSc1cccc(NC(=O)CCc2ccccc2)c1	Ecoli rRNA inh -29 (no result: Cneo AK release) | AID977621 inactive | AID977628 inactive
C#CCOc1nc(Nc2cccc([N+](=O)[O-])c2)nc(OCC#C)n1	Ecoli rRNA inh -18 (no result: F508del corr) | AID977621 inactive | AID977628 inactive
Cc1cc(C)c(S(=O)(=O)NC(C)C)c(C)c1-n1cnnn1	miR-122 sensor 91 | miR-27b qPCR inactive
C[C@H](CO)N1C[C@H](C)[C@H](CN(C)C)Oc2cc(-c3cccc(F)c3)ccc2S1(=O)=O	none
O=C(NCc1ccccc1Cl)c1ccc2c(c1)SC1=NS(=O)(=O)CCN12	Ecoli rRNA inh -20 (no result: Cneo AK release, miR-122 sensor) | AID977621 inactive | AID977628 inactive
C[C@@H]1CN([C@H](C)CO)S(=O)(=O)c2ccc(Br)cc2O[C@H]1CN(C)S(=O)(=O)c1ccc(F)cc1	none (no result: F508del corr)
C[C@H](CO)N1C[C@H](C)[C@@H](CN(C)S(=O)(=O)c2cn(C)cn2)Oc2ccc(NC(=O)Nc3ccc(F)cc3)cc2CC1=O	none (no result: Cneo AK release)
C[C@@H]1CCCCO[C@@H](CN(C)Cc2ccc(Cl)c(Cl)c2)[C@@H](C)CN([C@H](C)CO)C(=O)c2cc(NS(C)(=O)=O)ccc2O1	none
C[C@H]1CN([C@@H](C)CO)C(=O)c2cccc(NC(=O)Nc3ccc4c(c3)OCO4)c2O[C@H]1CN(C)S(=O)(=O)c1ccc(F)cc1	none
C[C@H](NC(=O)N(C)C[C@H]1OCc2ccccc2-c2ccccc2C(=O)N([C@H](C)CO)C[C@@H]1C)c1ccccc1	none (no result: Cneo AK release, miR-122 sensor, HIV Env fusion, F508del corr)
CCOC(=O)c1sc(Nc2ccc(OCC)cc2)nc1C	none (no result: Cneo AK release, miR-122 sensor)
O=C(Cc1cccnc1)N[C@@H]1CC[C@@H](CCn2cc(-c3ccccc3F)nn2)O[C@@H]1CO	none (no result: miR-122 sensor)
CCCc1nc2oc3c(NCCCN(C)C)ncnc3c2c2c1CCCC2	Ecoli rRNA inh -23 (no result: INS-1E GSIS act) | AID977621 inactive
O=C(NCc1cccs1)c1ccc(Cl)c(S(=O)(=O)N2CCCC2)c1	Ecoli rRNA inh -19 (no result: Cneo AK release) | AID977628 inactive
